Measurements from ChEMBL document CHEMBL3425461, “Positron emission tomography to elucidate pharmacokinetic differences of regioisomeric retinoid x receptor agonists” (ACS Med Chem Lett, 2015).
pEC50: −log10 of the molar value. Each block holds one compound with its values, some of them ahead of it.

Experiments:
[1] = Drug level in ICR mouse plasma at 30 mg/kg, po administered as single dose measured after 1 hr; format: ADME, organism-based; parameters: dose 30 mg/kg, route oral
In short: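 Single oral dose of 30 mg/kg given as 0.5% CMC suspension to mice; blood and brain concentrations of non-radioactive compound measured 1 h after dosing.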

[2] = Retention time of the compound by HPLC method; format: physicochemical
In short: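 Reversed-phase HPLC, 3 μm column, 0.7 mL/min, methanol/25 mM ammonium acetate pH 5.0 (80:20 v/v) mobile phase, UV detection at 260 nm.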

[3] = molecular target: T1, Retinoic acid receptor RXR-alpha (Homo sapiens, UniProt P19793); test: Agonist activity at RXRalpha (unknown origin) expressed in COS1 cells incubated for 18 hrs by luciferase reporter gene assay; format: cell-based, COS-1
T1 sequence (P19793 whole entry): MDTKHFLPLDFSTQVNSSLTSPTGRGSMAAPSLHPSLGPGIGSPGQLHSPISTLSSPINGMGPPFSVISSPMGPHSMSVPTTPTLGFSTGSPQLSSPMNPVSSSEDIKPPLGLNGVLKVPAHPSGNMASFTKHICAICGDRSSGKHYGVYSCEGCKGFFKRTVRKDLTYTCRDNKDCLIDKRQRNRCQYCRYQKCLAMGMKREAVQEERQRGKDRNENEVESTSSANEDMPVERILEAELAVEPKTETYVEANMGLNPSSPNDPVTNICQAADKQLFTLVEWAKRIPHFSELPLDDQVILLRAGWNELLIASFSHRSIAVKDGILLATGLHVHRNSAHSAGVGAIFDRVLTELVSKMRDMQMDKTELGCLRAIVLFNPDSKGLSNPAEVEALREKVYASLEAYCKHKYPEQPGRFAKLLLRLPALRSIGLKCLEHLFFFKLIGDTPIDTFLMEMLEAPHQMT

Duodenum [4] = test: Drug uptake in ICR mouse duodenum at 8 to 11 MBq, iv by PET/CT imaging method; format: ADME, organism-based; conditions: in vivo
In short: (§1)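 Tracer dissolved in EtOH, diluted with saline to 10 MBq, given i.v. or p.o.; 30 min PET/CT scan, images reconstructed at selected times; organ ROIs defined from PET/CT data; uptake expressed as %ID (organ Bq per whole-body Bq) from mean pixel radioactivity; n = 3–5, mean ± SEM; one-way ANOVA then t-test.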

[5] = Drug uptake in ICR mouse gall bladder at 8 to 11 MBq, iv by PET/CT imaging method; format: ADME, organism-based; conditions: in vivo; in short: as §1
[6] = Drug uptake in ICR mouse urinary bladder at 8 to 11 MBq, iv by PET/CT imaging method; format: ADME, organism-based; conditions: in vivo; in short: as §1
Liver [7] = test: Drug uptake in ICR mouse liver at 8 to 11 MBq, po by PET/CT imaging method; format: ADME, organism-based; conditions: in vivo; in short: as §1
Liver [8] = test: Drug uptake in ICR mouse liver at 8 to 11 MBq, iv by PET/CT imaging method; format: ADME, organism-based; conditions: in vivo; in short: as §1
Kidney [9] = test: Drug uptake in ICR mouse kidney at 8 to 11 MBq, iv by PET/CT imaging method; format: ADME, organism-based; conditions: in vivo
Stomach [10] = test: Drug uptake in ICR mouse stomach at 8 to 11 MBq, po after 30 mins by PET/CT imaging method; format: ADME, organism-based; conditions: in vivo, 0.5 h; in short: as §1
Duodenum [11] = test: Drug uptake in ICR mouse duodenum at 8 to 11 MBq, po by PET/CT imaging method; format: ADME, organism-based; conditions: in vivo; in short: as §1
[12] = Drug uptake in ICR mouse urinary bladder at 8 to 11 MBq, po by PET/CT imaging method; format: ADME, organism-based; conditions: in vivo; in short: as §1
Kidney [13] = test: Drug uptake in ICR mouse kidney at 8 to 11 MBq, po by PET/CT imaging method; format: ADME, organism-based; conditions: in vivo
Heart [14] = test: Ratio of AUC (0 to 30 mins) in ICR mouse heart at 8 to 11 MBq, po to AUC (0 to 30 mins) in ICR mouse heart at 8 to 11 MBq, iv; format: ADME, organism-based; conditions: in vivo
In short: (§2)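 Tracer in EtOH diluted with saline to 10 MBq, given i.v. or p.o.; 30 min PET scan; blood radioactivity as %ID/mL from heart %ID divided by heart volume; AUC over 0–30 min; bioavailability as dose-corrected oral AUC over i.v. AUC; n = 3–5, mean ± SEM.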

Stomach [15] = test: Drug uptake in ICR mouse stomach at 8 to 11 MBq, po by PET/CT imaging method; format: ADME, organism-based; conditions: in vivo; in short: as §1
Heart [16] = test: Drug uptake in ICR mouse heart at 8 to 11 MBq, iv by PET/CT imaging method; format: ADME, organism-based; conditions: in vivo; in short: as §1
[17] = Drug uptake in ICR mouse gall bladder at 8 to 11 MBq, po by PET/CT imaging method; format: ADME, organism-based; conditions: in vivo; in short: as §1
Heart [18] = test: Drug uptake in ICR mouse heart at 8 to 11 MBq, iv during 0 to 30 mins by PET imaging method; format: ADME, organism-based; conditions: in vivo; in short: as §2
[19] = Drug level in ICR mouse brain at 30 mg/kg, po administered as single dose measured after 1 hr
[20] = Ratio of drug level in brain to plasma of ICR mouse at 30 mg/kg, po administered as single dose measured after 1 hr
[21] = AUC in mouse blood at 30 mg/kg, po; format: ADME, organism-based; parameters: dose 30 mg/kg, route oral
In short: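 AUC at 30 mg/kg p.o. in mice taken from earlier work; skip.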

Compound: CCN(c1ccc(OCC(C)CF)c(C(C)C)c1)c1ccc(C(=O)O)cn1 (stereo unspecified)
Retention_time [2]: 6.7 min | pEC50 [3]: 6.35

Compound: CCN(c1ccc(OCC(C)C[18F])c(C(C)C)c1)c1ccc(C(=O)O)cn1 (stereo unspecified)
Drug uptake (Duodenum [4]): Active | Drug uptake [5]: Active | Drug uptake [6]: Not Active | Drug uptake (Liver [7]): Active | Drug uptake (Liver [8]): Active | Drug uptake (Kidney [9]): Not Active | Drug uptake (Stomach [10]): Active | Drug uptake (Duodenum [11]): Active | Drug uptake [12]: Not Active | Drug uptake (Kidney [13]): Not Active | Ratio (Heart [14]): 0.43 | Drug uptake (Stomach [15]): Active | Drug uptake (Heart [16]): Active | Drug uptake [17]: Active

Compound: CCN(c1ccc(C(C)C)c(OCC(C)CF)c1)c1ccc(C(=O)O)cn1 (stereo unspecified)
Retention_time [2]: 7.63 min | pEC50 [3]: 7.92

Compound: CCN(c1ccc(C(C)C)c(OCC(C)C)c1)c1ccc([11C](=O)O)cn1
Drug uptake (Heart [18]): Active

Compound: CCN(c1ccc(C(C)C)c(OCC(C)C)c1)c1ccc(C(=O)O)cn1
Retention_time [2]: 12.7 min | concentration at 1 h [19]: 978 ng/mL | Kp at 1 h [20]: 0.74 | concentration at 1 h [1]: 1320 ng/mL | AUC [21]: 1140 ng·h/mL

Compound: CCN(c1ccc(C(C)C)c(OCC(C)C[18F])c1)c1ccc(C(=O)O)cn1 (stereo unspecified)
Drug uptake (Duodenum [4]): Active | Drug uptake [5]: Active | Drug uptake [6]: Not Active | Drug uptake (Liver [7]): Active | Drug uptake (Liver [8]): Active | Drug uptake (Kidney [9]): Not Active | Drug uptake (Stomach [10]): Active | Drug uptake (Duodenum [11]): Active | Drug uptake [12]: Not Active | Drug uptake (Kidney [13]): Not Active | Ratio (Heart [14]): 0.18 | Drug uptake (Stomach [15]): Active | Drug uptake (Heart [16]): Active | Drug uptake [17]: Active

Second part, the compound after the results:

concentration at 1 h [1]: 4150 ng/mL
Compound: C=C(c1ccc(C(=O)O)cc1)c1cc2c(cc1C)C(C)(C)CCC2(C)C [BEXAROTENE]

Retention_time [2]: 11.7 min | concentration at 1 h [19]: 2570 ng/mL | Kp at 1 h [20]: 0.38 | concentration at 1 h [1]: 6760 ng/mL | pEC50 [3]: 6.77 | AUC [21]: 18800 ng·h/mL
Compound: CCN(c1ccc(OCC(C)C)c(C(C)C)c1)c1ccc(C(=O)O)cn1

Drug uptake (Heart [18]): Active
Compound: CCN(c1ccc(OCC(C)C)c(C(C)C)c1)c1ccc([11C](=O)O)cn1
